Screens (PubChem BioAssay)
ABHD5-PLIN5 inh – ABHD5-PLIN5 protein interaction inhibition | Split G. princeps luciferase complementation, luminescence, 4 h | inhibition, % at 4 µM | Q00G26+Q8WTS1 | AID 602281 | 360,000 tested, 0.78% active;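 active means inhibition above the mean inhibition across every tested compound plus 3 SD, cut at about 22% in these data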;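 further: 0% = DMSO only wells and the 100% control is not disclosed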
SENP1 inh – blocks the human SENP1 SUMO protease catalytic domain. Q9P0U3. 360,000 tested, 0.21% active. recombinant SENP1 catalytic domain, CyPet-SUMO1-YPet FRET cleavage. inhibition, % at 10 µM;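 active means inhibition at least 30% at 10 µM, raw YFP signal under a set limit, fluorescence ratio 0.5 to 1.5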;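 further: 0% = enzyme with DMSO and 100% = no enzyme wells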
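Test system: recombinant human SENP1 catalytic domain, His6-tagged / Medium: pH 8 Tris buffer with EDTA, NaCl, BME, BSA, NP40, catalase / Also added: SUMO1 FRET substrate flanked by Cypet and Ypet, 25 nM / Times: 50 min reaction at room temperature / Signal: FRET, CFP and YFP emission / Control set: no-enzyme low control and enzyme-plus-DMSO high control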
NadD block – NadD (S. aureus) enzyme inhibition; purified NadD enzyme, colorimetric absorbance read-out; inhibition, % at 20 µM; 360,000 tested, 0.78% active; AID 602399; in the data active means inhibition above about 26%
Beta2AR agonist – human beta-2 adrenergic receptor agonism by FAP; P07550; Am2.2-beta2AR cells, FAP receptor internalization, flow cytometry; response, % (concentration not given with the values); 340,000 tested, 0.43% active; AID 504454;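 active means response above a set limit, near 3 SD of response in nonfluorescent compounds, cut at about 42% in these data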
Target sequence (P07550 whole entry, looked up): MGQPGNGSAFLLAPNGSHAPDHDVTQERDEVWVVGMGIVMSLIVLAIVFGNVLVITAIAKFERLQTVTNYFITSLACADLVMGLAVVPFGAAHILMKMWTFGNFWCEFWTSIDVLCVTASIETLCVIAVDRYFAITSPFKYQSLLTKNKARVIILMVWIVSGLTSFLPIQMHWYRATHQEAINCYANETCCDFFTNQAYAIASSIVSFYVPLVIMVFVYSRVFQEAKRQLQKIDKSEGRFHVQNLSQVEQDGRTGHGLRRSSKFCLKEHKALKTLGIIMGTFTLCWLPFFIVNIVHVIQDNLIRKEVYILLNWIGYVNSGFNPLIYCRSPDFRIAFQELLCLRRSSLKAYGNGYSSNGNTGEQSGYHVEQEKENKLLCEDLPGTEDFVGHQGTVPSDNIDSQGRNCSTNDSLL
GRK2 inh – human GRK2 inhibition via aptamer displacement; 330,000 tested, 0.59% active; inhibition of aptamer binding, % at 10 µM; bead flow cytometry, FAM-aptamer displacement from GRK2;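 active means inhibition of aptamer binding above 40%, roughly 3 SD of noise, on plates passing a quality check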;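 further: median bead fluorescence of bound FAM aptamer so fluorescent compounds give negative values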
Beta2AR ag CP1 – agonists of human beta-2 adrenergic receptor; shares compounds with Beta2AR agonist; Am2.2-beta2AR cells, FAP surface receptor, flow cytometry; active compounds read low; percent response (surface receptor), % at 10 µM; 1,100 tested, 25% active; AID 540358;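 active means surface receptor percent response at or below 58%, roughly 3 SD from nonfluorescent compounds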
FAP fluor counter – flagged in Am2.2 fluorescence counterscreen for beta-2AR agonists; shares compounds with Beta2AR agonist; Am2.2 cells, FAP fluorogen flow cytometry; active compounds read low; calls only at 10 µM; 1,100 tested, under 10 active; AID 588765;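 active means percent response below a set limit in fluorescence channel 1 and below 50% in channel 8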
* = called active by the depositor; i = inactive; x = no result given. This is a sample that favours compounds with a hit; in the whole collection about 2.5% have one here.

SMILES	ABHD5-PLIN5 inh	SENP1 inh	NadD block	Beta2AR agonist	GRK2 inh	Beta2AR ag CP1	FAP fluor counter
CN(C)c1ccc(-c2noc(C3CCN(S(=O)(=O)c4cccc(Cl)c4)CC3)n2)cc1	0	4	-1	65*	0	39*	i
CC(NC(=O)c1cc(COc2ccc3ncccc3c2)on1)c1ccc(F)cc1 (stereo not drawn)	0	0	-5	45*	0	57*	i
O=C(CN1C(=O)C(=O)N(Cc2ccccc2)C1=O)Nc1cc(Cl)cc(Cl)c1	4	2	-12	0	0	x	x
O=C(Nc1cnn(Cc2c(Cl)cccc2Cl)c1)C(c1ccccc1)c1ccccc1	2	-1	-1	43*	5	93	i
CN1CCN(Cc2cc(COCc3ccccc3)c3cccnc3c2O)CC1	10	-6	-7	28	0	90	i
OCc1cc(-c2ccccn2)no1	-14	5	2	2	x	x	x
O=C1Nc2cc(C(=O)NCCCN3CCCC3)ccc2S/C1=C\c1ccccc1	13	-6	2	3	0	x	x
CCOc1ccccc1C(=O)NCC(=O)OCc1csc(CC(=O)Nc2ccc(C)cc2)n1	-7	-156	27	85*	4	12*	i
NC(=O)CC(NC(=O)Cc1ccc(Cl)cc1)c1ccc(NCCCN2CCCC2=O)c([N+](=O)[O-])c1 (stereo not drawn)	0	5	-2	26	1	66	i
O=C(c1ccc(-c2nnc(Nc3ccccc3)c3ccccc23)cc1)N1C[C@H]2C[C@H](C1)c1cccc(=O)n1C2	0	1	4	7	1	79	i
CC(C)Cn1nc(NS(=O)(=O)c2ccccc2)c2cc3ccccc3nc21	-10	4	3	1	0	127	i
COc1ccc(OC)c(CCNC(=O)C2CCN(c3nnc(-n4cccc4)s3)CC2)c1	7	-3	-2	51*	0	89	i
CN(CC(=O)Nc1ccccc1Cl)C(=O)Cn1nnc(-c2ccc(F)cc2)n1	-8	4	0	-6	0	x	x
COc1ccc(C(O)c2nc(-c3cncnc3)cs2)cc1 (stereo not drawn)	-2	1	-2	x	x	x	x
Cn1c(O)c(N=Nc2ccccc2)c2ccccc21	-4	2	-9	-8	2	x	x
C[n+]1ccn(CC(=O)c2cc(C(C)(C)C)c(O)c(C(C)(C)C)c2)c1	3	1	1	-8	0	x	x
Cc1ccc(NC(=S)NC(=O)c2ccc(F)cc2)cc1S(=O)(=O)Nc1cccc(Cl)c1	1	1	3	9	1	x	x
O=C(c1cc(-c2ccc(Cl)cc2)n(-c2cc(Cl)ccc2Cl)n1)N1CCOCC1	9	0	-5	62*	0	129	i
CN1CCN(c2ccc(NC(=O)c3sc4ccccc4c3Cl)cc2)CC1	16	-52	-4	37	0	x	x
COC(=O)C1=C(c2ccc(OC)cc2)OC(=O)C1(C)C	0	3	-5	3	1	x	x
Cc1c(C)c(C)c(S(=O)(=O)Nc2ccc3[nH]c(=O)[nH]c3c2)c(C)c1C	0	-39	-9	11	2	x	x
O=C(CN1C(=O)NC2(CCOc3ccccc32)C1=O)c1ccc(F)cc1 (stereo not drawn)	9	-6	-1	5	1	x	x
CNC(=S)N/N=C(\C)c1ccc(Cl)s1	-3	0	-3	-3	0	103	i
C=CCn1c(-c2ccc(Cl)cc2)c[nH]c1=S	-11	0	3	x	2	109	i
